The source made the active and inactive calls.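 How the source made its calls: active means E. coli viability under 80% of the solvent control at every tested dose; inactive means viability of 80% or more at every tested dose.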
Test system: E. coli V66 viability, colony formation, Hfr cross
Assay: recipient strain toxicity in Hfr mating – colony formation, Hfr recombination, cytotoxicity control for AddAB inhibitor project, dose response (AID 623917)
Details: stronger effect = lower value
In short: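 Material: E. coli V66 recipient cells; Medium: LB broth during compound exposure; Incubation: 1 h growth with compound, 1.5 h overall; Signal: colony counts on non-selective agar plates, CFU/mL; Read-out: V66 CFU/mL as percent of DMSO control.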

Row | SMILES | viability
1 | CCn1cc(C(=O)O)c(=O)c2cnc(N3CCN(C(=S)Nc4ccccc4C(F)(F)F)CC3)nc21 | 90% (inactive)
2 | O=C(NCc1cccnc1)c1ccc([N+](=O)[O-])o1 | 100% (inactive)
3 | CCn1cc(C(=O)O)c(=O)c2cnc(N3CCN(C(=S)Nc4cccc(C(F)(F)F)c4)CC3)nc21 | 100% (inactive)
4 | CCn1cc(C(=O)O)c(=O)c2cnc(N3CCNCC3)nc21 | 90% (inactive)
5 | CCn1cc(C(=O)O)c(=O)c2cc(F)c(N3CCN(C(=S)Nc4cccc(C(F)(F)F)c4)CC3)cc21 | 12%
6 | CC1CCc2c(sc(NC(=O)c3ccc([N+](=O)[O-])o3)c2C#N)C1 (stereo not drawn) | 90% (inactive)
7 | O=C(Nc1ncccn1)c1ccc([N+](=O)[O-])o1 | 100% (inactive)
8 | C=CCn1c(Sc2ncc([N+](=O)[O-])s2)n[nH]c1=O | 90% (inactive)

Source: PubChem BioAssay AID623917 (The Scripps Research Institute Molecular Screening Center, 2012)
